# Test results as given in ChEMBL document CHEMBL1124884, “Potent renin inhibitory peptides containing hydrophilic end groups” (J Med Chem, 1990).
# *1 amine or outer side, *2 acyl side, *3 side chain or, on linkers, in order; H or OH if unused. Where a SMILES comes first, the peptide text is derived from it. [ ]: non-standard residue; d: D form. The star is where a group is joined. Leuψ((S)CH(OH)CH2)dVal = CC(C)C[C@H](N[*:1])[C@@H](O)C[C@@H](C(=O)[*:2])C(C)C; X2 = OC[C@H]1O[C@H](O)[C@H](N*)[C@@H](O)[C@H]1O; NMeH = CN[C@@H](Cc1c[nH]cn1)C(=O)O; NHCH2(2-pyridyl) = c1ccc(CN*)nc1; NHC(CH2OH)3 = OCC(CO)(CO)N*; Boc = CC(C)(C)OC(=O)*; CO = O=C([*:1])[*:2]
# What was measured:
# [1] = Solubility in water at 37 degrees Centigrade; format: physicochemical; settings: read-out: S
# Method in brief: (§1)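 Visual estimate: compound added to distilled water in a series of clear tubes at 1-100 mg/mL, tubes shaken, observed first at 25 °C and again after 30 min in a 37 °C water bath.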
# [2] = Solubility in water at 25 degrees Centigrade; format: physicochemical; settings: read-out: S; method in brief: as §1
# Renin (Homo sapiens) [3] = target: Renin (Homo sapiens) (UniProt P00797); assay: Tested in vitro for inhibitory activity against plasma renin in human plasma
# Chain of Renin (Homo sapiens) (P00797 whole entry, looked up): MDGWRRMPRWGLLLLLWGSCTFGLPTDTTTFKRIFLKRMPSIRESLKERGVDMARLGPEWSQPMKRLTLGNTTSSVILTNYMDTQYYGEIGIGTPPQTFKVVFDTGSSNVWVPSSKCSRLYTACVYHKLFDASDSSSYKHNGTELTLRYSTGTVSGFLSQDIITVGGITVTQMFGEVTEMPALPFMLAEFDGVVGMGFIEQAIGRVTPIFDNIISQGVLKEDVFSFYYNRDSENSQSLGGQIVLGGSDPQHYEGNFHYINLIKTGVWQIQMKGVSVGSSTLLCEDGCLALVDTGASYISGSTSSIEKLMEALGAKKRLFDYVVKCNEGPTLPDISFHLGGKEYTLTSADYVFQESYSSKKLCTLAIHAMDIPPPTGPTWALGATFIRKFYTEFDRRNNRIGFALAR
# Renin (Homo sapiens) [4] = target: Renin (Homo sapiens) (UniProt P00797); assay: Maximum hypotensive activity, the magnitude of the human renin dependent blood pressure component was measured. (administered perorally)
# Renin (Homo sapiens) [5] = target: Renin (Homo sapiens) (UniProt P00797); assay: Maximum hypotensive activity, the magnitude of the human renin dependent blood pressure component was measured (administered intravenously.)
SMILES,solubility [1] [µg/mL],solubility [2] [µg/mL],IC50 (Renin (Homo sapiens) [3]) [nM],Hypotensive activity (Renin (Homo sapiens) [4]) [mmHg],Hypotensive activity (Renin (Homo sapiens) [5]) [mmHg]
CC[C@H](C)[C@H](NC(=O)[C@H](C[C@H](O)[C@H](CC(C)C)NC(=O)[C@H](Cc1cnc[nH]1)N(C)C(=O)[C@H](Cc1ccccc1)NC(=O)[C@@H]1CCCN1C(=O)N[C@@H]1[C@@H](O)[C@@H](O)[C@@H](CO)O[C@@H]1O)C(C)C)C(=O)NCc1ccccn1 ({X2-CO}-PF[NMeH][Leuψ((S)CH(OH)CH2)dVal]I-{NHCH2(2-pyridyl)}),< 2000,< 2000,0.49,–,–
CC[C@H](C)[C@H](NC(=O)[C@H](C[C@H](O)[C@H](CC(C)C)NC(=O)[C@H](Cc1c[nH]cn1)N(C)C(=O)[C@H](Cc1ccccc1)NC(=O)[C@@H]1CCCN1C(=O)N[C@@H]1[C@@H](O)[C@@H](O)[C@@H](CO)O[C@@H]1O)C(C)C)C(=O)NCc1ccccn1 ({X2-CO}-PF[NMeH][Leuψ((S)CH(OH)CH2)dVal]I-{NHCH2(2-pyridyl)}),–,–,–,37,36

# The next lines start with results.
solubility [1] [µg/mL],solubility [2] [µg/mL],IC50 (Renin (Homo sapiens) [3]) [nM],SMILES,Hypotensive activity (Renin (Homo sapiens) [4]) [mmHg],Hypotensive activity (Renin (Homo sapiens) [5]) [mmHg]
< 1000,1000,0.26,CC[C@H](C)[C@H](NC(=O)[C@H](C[C@H](O)[C@H](CC(C)C)NC(=O)[C@H](Cc1c[nH]cn1)N(C)C(=O)[C@H](Cc1ccccc1)NC(=O)[C@@H]1CCCN1C(=O)OC(C)(C)C)C(C)C)C(=O)NC(CO)(CO)CO (Boc-PF[NMeH][Leuψ((S)CH(OH)CH2)dVal]I-{NHC(CH2OH)3}),35,30
< 1000,< 1000,0.26,CC[C@H](C)[C@H](NC(=O)[C@H](C[C@H](O)[C@H](CC(C)C)NC(=O)[C@H](Cc1c[nH]cn1)N(C)C(=O)[C@H](Cc1ccccc1)NC(=O)[C@@H]1CCCN1C(=O)OC(C)(C)C)C(C)C)C(=O)NCc1ccccn1 (Boc-PF[NMeH][Leuψ((S)CH(OH)CH2)dVal]I-{NHCH2(2-pyridyl)}),24,25
1000,1000,0.33,CC[C@H](C)[C@H](NC(=O)[C@H](C[C@H](O)[C@H](CC(C)C)NC(=O)[C@H](Cc1c[nH]cn1)N(C)C(=O)[C@H](Cc1ccccc1)NC(=O)[C@@H]1CCCN1C(=O)NC(CO)(CO)CO)C(C)C)C(=O)NCc1ccccn1 ({NHC(CH2OH)3-CO}-PF[NMeH][Leuψ((S)CH(OH)CH2)dVal]I-{NHCH2(2-pyridyl)}),38,40
